# Results from different studies.
# Protocols differ between the studies behind these lines.
# Cell line: MDA-MB-231
# Observed: cell growth or viability
SMILES,assay,setting,IC50 [µM]
O=C(O)CCCc1ccc(N(CCCl)CCCl)cc1,CCK-8,48 h,> 50
Nc1cc(I)c(I)cc1N,,72 h,65
CC(C)=CCc1c(O)cc2oc3cc(O)c(O)c(CC=C(C)C)c3c(=O)c2c1O,,48 h,16.4
CCCc1cc(=O)n2nc(NCc3c(F)cc(Cl)cc3F)c(C#N)c2[nH]1,ATP luminescence,72 h,> 50
CC1=CC(=O)c2c(O)cccc2C1=O,MTT,24 h,4.4
N.N.[Cl][Pt][Cl],,48 h,27.5
CO[C@]1([C@@H]2CSC(=O)N2Cc2ccccc2)C[C@H]2C[C@@H](CC[C@H](C)/C=C\C=C\CC/C(C)=C\C(=O)O2)O1,MTT,72 h,6.82
Cn1c(CCCC(=O)O)nc2cc(N(CCCl)CCCl)ccc21,MTT,,13.3
COC1(C2CSC(=O)N2)CC2CC(CCC(C)C=CC=CCCC(C)=CC(=O)O2)O1 (stereo not drawn),MTT,72 h,23.4
N.N.O=C([O-])C1(C(=O)[O-])CCC1.[Pt+2],MTT,96 h,33
CO[C@]1([C@@H]2CSC(=O)N2C)C[C@H]2C[C@@H](CC[C@H](C)/C=C\C=C\CC/C(C)=C\C(=O)O2)O1,MTT,72 h,19.9
COc1ccc2c(c1)[nH]c1c(C)nccc12,MTT,72 h,16.7
